Assay results from ChEMBL document CHEMBL1255290, “Characterization of a novel human immunodeficiency virus type 1 protease inhibitor, A-790742” (Antimicrob Agents Chemother, 2008).

Legend:
[1] = system: Human immunodeficiency virus 1; test: Antiviral activity against HIV1 P13 infected in human MT4 cells derived from viral passages with A-790742 harboring protease M46I, L63P, A71V, and V82G mutation assessed as reduction in viral cytopathogenicity treated 1 hr post infection measured 5 days post infection by MTT assay relative to wild type HIV1 RF; type: functional
In short: (§1)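 For the assay, 10⁶ MT-4 cells were infected at MOI 0.003, washed after 1 h, and plated at 10⁴ cells/well with eight serial compound dilutions in triplicate (0.5% DMSO final). MTT cytopathic read-out at day 5; EC50 from dose-response fitting.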

[2] = system: Human immunodeficiency virus 1; test: Antiviral activity against HIV1 P9 infected in human MT4 cells derived from viral passages with A-790742 harboring protease V82V/L and I84V mutation assessed as reduction in viral cytopathogenicity treated 1 hr post infection measured 5 days post infection by MTT assay relative to wild type HIV1 pNL4-3; type: functional; in short: as §1
[3] = system: Human immunodeficiency virus 1; test: Antiviral activity against HIV1 clone1 infected in HEK293 cells harboring A-790742-selected protease I84V mutation assessed as reduction in viral replication by luciferase reporter gene assay relative to wild type HIV1 pNL4-3; type: functional
In short: (§2)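 Single-cycle assay: HEK-293 cells were cotransfected with luciferase-reporter HIV-1 protease clones plus a VSV-G expression vector. After 4 h, cells were replated at 2 × 10⁴/well over serial inhibitor dilutions in triplicate. Pseudovirus collected at 48 h infected fresh HEK-293 (10⁴/well). Luciferase read 48 h later gave % inhibition versus untreated and EC50. Fold change against WT pNL4-3-Luc (clones 1-4) or RF-Luc (clone 5) is the mean of three experiments.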

[4] = system: Human immunodeficiency virus 1; test: Antiviral activity against HIV1 P21 infected in human MT4 cells derived from viral passages with A-790742 harboring protease L23I, L33F, K45I, A71A/V, V77I, V82L, and I84V mutation assessed as reduction in viral cytopathogenicity treated 1 hr post infection measured 5 days post infection by MTT assay relative to wild type HIV1 pNL4-3; type: functional; in short: as §1
[5] = system: Human immunodeficiency virus 1; test: Antiviral activity against HIV1 clone4 infected in HEK293 cells harboring A-790742-selected protease L33F, A71V, G73S, V77I, V82L, and I84V mutation assessed as reduction in viral replication by luciferase reporter gene assay relative to wild type HIV1 pNL4-3; type: functional; in short: as §2
[6] = system: Human immunodeficiency virus 1; test: Antiviral activity against HIV1 clone2 infected in HEK293 cells harboring A-790742-selected protease V82L mutation assessed as reduction in viral replication by luciferase reporter gene assay relative to wild type HIV1 pNL4-3; type: functional; in short: as §2
[7] = system: Human immunodeficiency virus 1; test: Antiviral activity against HIV1 clone3 infected in HEK293 cells harboring A-790742-selected protease L33F, K45I, V82L, and I84V mutation assessed as reduction in viral replication by luciferase reporter gene assay relative to wild type HIV1 pNL4-3; type: functional; in short: as §2
[8] = system: Human immunodeficiency virus 1; test: Antiviral activity against HIV1 P15 infected in human MT4 cells derived from viral passages with A-790742 harboring protease L33L/F, K45I, V82L, and I84V mutation assessed as reduction in viral cytopathogenicity treated 1 hr post infection measured 5 days post infection by MTT assay relative to wild type HIV1 pNL4-3; type: functional; in short: as §1
[9] = system: Human immunodeficiency virus 1; test: Antiviral activity against HIV1 clone5 infected in HEK293 cells harboring A-790742-selected protease L63P, A71V, and V82G mutation assessed as reduction in viral replication by luciferase reporter gene assay relative to wild type HIV1 RF; type: functional; in short: as §2
[10] = system: Human immunodeficiency virus 1; test: Antiviral activity against HIV1 P25 infected in human MT4 cells harboring protease L10F, G16E, V32I, M46I, I47A, H69Y, I84V, and T91S mutation derived from viral passages with Lopinavir assessed as reduction in viral cytopathogenicity treated 1 hr post infection measured 5 days post infection by MTT assay; type: functional, organism-based; details: Human immunodeficiency virus 1, P25, MT4; in short: as §1
[11] = system: Human immunodeficiency virus 1; test: Antiviral activity against wild-type HIV1 pNL4-3 infected in human MT4 cells assessed as reduction in viral cytopathogenicity treated 1 hr post infection measured 5 days post infection in presence of 50% human serum by MTT assay; type: functional, organism-based; details: Human immunodeficiency virus 1, pNL4-3, MT4
[12] = system: Human immunodeficiency virus 1; test: Antiviral activity against wild-type HIV1 pNL4-3 infected in human MT4 cells assessed as reduction in viral cytopathogenicity treated 1 hr post infection measured 5 days post infection in absence of human serum by MTT assay; type: functional, organism-based; details: Human immunodeficiency virus 1, pNL4-3, MT4; in short: as §1
[13] = system: Human immunodeficiency virus 1; test: Antiviral activity against HIV1 A17 infected in human MT4 cells harboring protease L10F, V32I, M46I, I47V, Q58E, and I84V mutation derived from viral passages with Lopinavir assessed as reduction in viral cytopathogenicity treated 1 hr post infection measured 5 days post infection by MTT assay; type: functional, organism-based; details: Human immunodeficiency virus 1, A17, MT4; in short: as §1
[14] = system: Human immunodeficiency virus 1; test: Antiviral activity against wild-type HIV1 RF infected in human MT4 cells assessed as reduction in viral cytopathogenicity treated 1 hr post infection measured 5 days post infection in absence of human serum by MTT assay; type: functional, organism-based; details: Human immunodeficiency virus 1, RF; in short: as §1

| SMILES | Ratio EC50 [1] | Ratio EC50 [2] | Ratio EC50 [3] | Ratio EC50 [4] | Ratio EC50 [5] | Ratio EC50 [6] | Ratio EC50 [7] | Ratio EC50 [8] | Ratio EC50 [9] | EC50 [10] | EC50 [11] | EC50 [12] | EC50 [13] | EC50 [14] |
| --- | --- | --- | --- | --- | --- | --- | --- | --- | --- | --- | --- | --- | --- | --- |
| CC(C)(C)NC(=O)[C@@H]1C[C@@H]2CCCC[C@@H]2CN1C[C@@H](O)[C@H](Cc1ccccc1)NC(=O)[C@H](CC(N)=O)NC(=O)c1ccc2ccccc2n1 | 21 | 3 | 1 | 5 | 1 | 1 | 0.4 | 4 | 28 | – | – | – | – | – |
| CC(C)CN(C[C@@H](O)[C@H](Cc1ccccc1)NC(=O)O[C@H]1CCOC1)S(=O)(=O)c1ccc(N)cc1 | 41 | 9 | 1 | 34 | 2 | 1 | 12 | 11 | 41 | – | – | – | – | – |
| CC(C)CN(C[C@@H](O)[C@H](Cc1ccccc1)NC(=O)O[C@H]1CO[C@H]2OCC[C@H]21)S(=O)(=O)c1ccc(N)cc1 | – | – | 1 | – | 7 | 1 | 12 | – | 59 | 857 nM | 40 nM | – | – | – |
| CCC[C@@]1(CCc2ccccc2)CC(O)=C([C@H](CC)c2cccc(NS(=O)(=O)c3ccc(C(F)(F)F)cn3)c2)C(=O)O1 | – | – | – | – | 6 | – | – | – | – | – | 7840 nM | 184 nM | 360 nM | 204 nM |
